# Calls of active or inactive are those of the source. The rule behind the calls is not given here.
# How the values were obtained:
# RAW264.7 = assay: Inhibition of LPS and IFNgamma-induced nitric oxide production in mouse RAW264.7 cells incubated for 16 hrs by Griess assay; assay type: functional, cell-based
# In short: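 RAW 264.7 macrophages stimulated with LPS plus IFN-γ to induce iNOS. Compounds dissolved in DMSO and diluted in PBS. Nitrite in supernatants measured by Griess assay against a sodium nitrite standard curve after 16 h. Activity expressed relative to LPS/IFN-γ/0.1% DMSO control; L-NMMA as positive control. Eight concentrations, at least three independent experiments, each in duplicate.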
# [1] = target: T1, Peroxisome proliferator-activated receptor gamma (Homo sapiens) (UniProt P37231); assay: Agonist activity at human PPARgamma expressed in HEK293 cells assessed as induction of receptor activation at 10 uM incubated for 18 hrs by luciferase reporter gene assay relative to untreated control; assay type: cell-based
# T1 sequence (whole entry): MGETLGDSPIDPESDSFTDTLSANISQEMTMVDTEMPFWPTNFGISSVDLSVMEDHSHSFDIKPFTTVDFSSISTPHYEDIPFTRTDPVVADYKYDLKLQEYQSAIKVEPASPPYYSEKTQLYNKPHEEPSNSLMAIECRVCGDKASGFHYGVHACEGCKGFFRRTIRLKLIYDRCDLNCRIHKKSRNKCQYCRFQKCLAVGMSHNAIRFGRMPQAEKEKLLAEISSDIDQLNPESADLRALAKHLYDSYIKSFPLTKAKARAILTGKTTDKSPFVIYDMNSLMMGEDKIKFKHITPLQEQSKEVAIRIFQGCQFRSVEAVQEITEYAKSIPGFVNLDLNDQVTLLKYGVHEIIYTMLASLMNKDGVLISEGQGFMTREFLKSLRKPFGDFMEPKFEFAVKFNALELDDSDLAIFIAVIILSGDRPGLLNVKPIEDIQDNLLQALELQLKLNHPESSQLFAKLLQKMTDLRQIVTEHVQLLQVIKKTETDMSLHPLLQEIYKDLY
# In short: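 HEK-293 cells in DMEM with 10% FBS, transfected by calcium phosphate with human PPARγ1 plasmid, tk-PPREx3-luc reporter and pEGFP-N1. After 6 h, replated in phenol-red-free DMEM with charcoal-stripped FBS. Treated 18 h; DMSO ≤0.1% as solvent control. Firefly luciferase luminescence normalized to EGFP fluorescence per well.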
SMILES,inhibition (RAW264.7),Activity [1]
C=C[C@H](C#CC#C[C@@H](O)/C=C\CCCCCCC)O[C@]1(C)CC[C@@H](O)[C@]2(C)CC[C@@H](C(C)C)[C@@H](O)[C@H]21,inactive,
C=C[C@@H](O)C#CC#C[C@H](/C=C\CCCCCCC)O[C@]1(C)CC[C@@H](C(C)C)[C@@H](O)[C@@H]2[C@@](C)(O)CC[C@]21O,inactive,inactive
C=C[C@@H](O)C#CC#C[C@H](/C=C\CCCCCCC)O[C@]1(C)CC[C@@H](O)[C@]2(C)CC[C@H](C(C)C)[C@H](O)[C@H]21,inactive,inactive
C=C[C@H](C#CC#C[C@@H](O)/C=C\CCCCCCC)O[C@]1(C)CCC[C@]2(C)CC[C@@H](C(C)(C)O)C[C@H]21,inactive,
C=C[C@@H](O)C#Cc1c2c(cc3cc(OC)c(O)cc13)CO[C@H]2/C=C\CCCCCCC,inactive,inactive
C=C[C@@H](O)C#CC#C[C@H](/C=C\CCCCCCC)O[C@]1(C)CC[C@@H](O)[C@]2(C)CC[C@@H](C(C)C)[C@@H](O)[C@H]21,inactive,inactive
C=C[C@H]1OCc2cc3cc(OC)c(O)cc3c(C#C[C@@H](O)/C=C\CCCCCCC)c21,inactive,
C=C[C@H](C#CC#C[C@@H](O)/C=C\CCCCCCC)O[C@]1(C)CC[C@@H](C(C)C)[C@@H](O)[C@@H]2[C@@](C)(O)CC[C@]21O,inactive,inactive
C=C[C@@H](O)C#CC#C[C@H](/C=C\CCCCCCC)O[C@]1(C)CCC[C@]2(C)CC[C@@H](C(C)(C)O)C[C@H]21,inactive,
C=C[C@H](C#CC#C[C@@H](O)/C=C\CCCCCCC)O[C@]1(C)CC[C@@H](O)[C@]2(C)CC[C@H](C(C)C)[C@H](O)[C@H]21,inactive,inactive
